Assays:
Details in all cases: stereoisomer not certain
[1] = molecular target: T1, OR10G2 (Homo sapiens) (UniProt Q8NGC3)
T1 sequence (whole entry): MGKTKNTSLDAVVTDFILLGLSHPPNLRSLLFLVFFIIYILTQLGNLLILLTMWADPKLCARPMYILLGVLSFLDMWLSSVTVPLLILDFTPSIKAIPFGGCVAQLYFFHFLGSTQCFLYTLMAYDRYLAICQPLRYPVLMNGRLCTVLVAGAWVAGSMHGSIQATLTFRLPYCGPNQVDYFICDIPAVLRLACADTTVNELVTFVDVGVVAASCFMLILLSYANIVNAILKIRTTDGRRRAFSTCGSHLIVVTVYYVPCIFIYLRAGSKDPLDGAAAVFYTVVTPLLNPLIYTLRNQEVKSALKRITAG
Summary of the method: (§1)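 Each entry records the cell line, G-protein, co-transfected protein and tags used. Methods varied with the source, often transient luciferase assays in mammalian cell lines. A receptor–molecule pair is called responsive (active) if the original authors judged its signal statistically different from baseline and non-responsive (inactive) otherwise.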

[2] = molecular target: T2, OR10G3 (Homo sapiens) (UniProt Q8NGC4)
T2 sequence (whole entry): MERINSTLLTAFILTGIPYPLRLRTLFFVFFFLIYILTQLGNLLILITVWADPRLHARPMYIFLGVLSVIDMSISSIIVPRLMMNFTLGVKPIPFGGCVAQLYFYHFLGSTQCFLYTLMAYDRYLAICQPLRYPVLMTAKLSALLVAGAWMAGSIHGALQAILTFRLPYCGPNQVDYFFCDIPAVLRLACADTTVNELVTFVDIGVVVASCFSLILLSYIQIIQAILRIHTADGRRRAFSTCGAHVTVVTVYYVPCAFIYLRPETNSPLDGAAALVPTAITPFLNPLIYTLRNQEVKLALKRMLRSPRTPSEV
Summary of the method: as §1

[3] = molecular target: T3, OR10G4 (Homo sapiens) (UniProt Q8NGN3)
T3 sequence (whole entry): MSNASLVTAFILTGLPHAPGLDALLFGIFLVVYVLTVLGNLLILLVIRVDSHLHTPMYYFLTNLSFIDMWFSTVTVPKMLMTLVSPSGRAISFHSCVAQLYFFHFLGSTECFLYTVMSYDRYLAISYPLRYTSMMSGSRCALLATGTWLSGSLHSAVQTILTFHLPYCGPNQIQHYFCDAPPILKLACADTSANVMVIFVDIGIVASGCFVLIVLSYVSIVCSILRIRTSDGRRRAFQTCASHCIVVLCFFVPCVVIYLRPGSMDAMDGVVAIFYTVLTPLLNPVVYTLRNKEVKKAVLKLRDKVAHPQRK
Summary of the method: as §1

[4] = molecular target: T4, OR10G6 (Homo sapiens) (UniProt Q8NH81)
T4 sequence (whole entry): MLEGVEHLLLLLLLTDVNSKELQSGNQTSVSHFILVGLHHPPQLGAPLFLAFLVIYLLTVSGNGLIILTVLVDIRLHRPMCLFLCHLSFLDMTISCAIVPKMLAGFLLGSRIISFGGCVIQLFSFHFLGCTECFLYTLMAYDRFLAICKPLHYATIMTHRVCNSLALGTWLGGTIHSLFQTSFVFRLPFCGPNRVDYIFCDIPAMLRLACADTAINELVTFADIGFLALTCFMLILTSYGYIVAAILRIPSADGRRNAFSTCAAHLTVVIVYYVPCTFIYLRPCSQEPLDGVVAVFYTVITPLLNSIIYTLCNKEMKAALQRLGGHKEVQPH
Summary of the method: as §1

[5] = molecular target: T5, OR10G7 (Homo sapiens) (UniProt Q8NGN6)
T5 sequence (whole entry): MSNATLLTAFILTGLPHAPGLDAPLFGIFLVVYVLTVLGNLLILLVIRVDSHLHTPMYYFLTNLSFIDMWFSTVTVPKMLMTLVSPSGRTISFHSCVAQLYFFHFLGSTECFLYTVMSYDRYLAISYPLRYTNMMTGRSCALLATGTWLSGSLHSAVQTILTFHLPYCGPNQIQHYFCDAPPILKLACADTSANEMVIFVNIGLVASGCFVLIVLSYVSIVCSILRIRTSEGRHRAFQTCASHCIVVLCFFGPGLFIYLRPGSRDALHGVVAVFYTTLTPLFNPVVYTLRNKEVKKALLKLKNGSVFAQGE
Summary of the method: as §1

[6] = molecular target: T6, OR10G8 (Homo sapiens) (UniProt Q8NGN5)
T6 sequence (whole entry): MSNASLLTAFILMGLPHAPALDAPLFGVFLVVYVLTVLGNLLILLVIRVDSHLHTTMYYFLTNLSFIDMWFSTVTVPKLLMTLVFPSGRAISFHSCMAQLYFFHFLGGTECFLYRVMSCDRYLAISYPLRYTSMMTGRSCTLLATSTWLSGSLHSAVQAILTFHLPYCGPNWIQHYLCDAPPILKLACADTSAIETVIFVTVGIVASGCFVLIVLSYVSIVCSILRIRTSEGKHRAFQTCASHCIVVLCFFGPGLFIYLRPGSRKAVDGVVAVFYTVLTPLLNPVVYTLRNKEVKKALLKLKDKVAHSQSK
Summary of the method: as §1

[7] = molecular target: T7, OR10G9 (Homo sapiens) (UniProt Q8NGN4)
T7 sequence (whole entry): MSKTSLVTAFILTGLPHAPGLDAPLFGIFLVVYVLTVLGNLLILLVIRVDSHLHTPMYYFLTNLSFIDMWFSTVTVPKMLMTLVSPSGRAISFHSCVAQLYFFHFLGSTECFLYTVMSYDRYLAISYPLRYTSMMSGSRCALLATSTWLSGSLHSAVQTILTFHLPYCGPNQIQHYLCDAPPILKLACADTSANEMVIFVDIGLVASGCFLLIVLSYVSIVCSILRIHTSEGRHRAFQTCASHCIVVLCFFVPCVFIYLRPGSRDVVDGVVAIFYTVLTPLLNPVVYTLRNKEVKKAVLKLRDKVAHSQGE
Summary of the method: as §1

[8] = molecular target: T8, OR10H1 (Homo sapiens) (UniProt Q9Y4A9)
T8 sequence (whole entry): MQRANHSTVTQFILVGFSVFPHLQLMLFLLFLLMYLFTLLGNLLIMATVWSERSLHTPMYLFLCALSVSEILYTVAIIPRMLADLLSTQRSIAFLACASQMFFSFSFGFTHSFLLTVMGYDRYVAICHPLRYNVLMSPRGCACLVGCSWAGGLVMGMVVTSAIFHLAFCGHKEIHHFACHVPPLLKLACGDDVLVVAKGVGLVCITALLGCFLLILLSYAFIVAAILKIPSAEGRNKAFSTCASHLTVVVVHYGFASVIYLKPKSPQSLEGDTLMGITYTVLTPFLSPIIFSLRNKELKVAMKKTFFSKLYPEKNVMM
Summary of the method: as §1

[9] = molecular target: T9, OR10H2 (Homo sapiens) (UniProt O60403)
T9 sequence (whole entry): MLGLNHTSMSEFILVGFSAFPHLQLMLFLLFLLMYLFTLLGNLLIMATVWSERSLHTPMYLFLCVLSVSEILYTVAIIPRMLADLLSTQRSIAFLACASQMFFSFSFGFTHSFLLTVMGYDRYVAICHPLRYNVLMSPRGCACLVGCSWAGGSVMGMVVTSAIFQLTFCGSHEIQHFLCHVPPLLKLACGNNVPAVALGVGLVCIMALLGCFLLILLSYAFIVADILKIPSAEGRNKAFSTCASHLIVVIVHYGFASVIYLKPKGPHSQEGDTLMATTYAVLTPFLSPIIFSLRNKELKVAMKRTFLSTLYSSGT
Summary of the method: as §1

[10] = molecular target: T10, OR10H3 (Homo sapiens) (UniProt O60404)
T10 sequence (whole entry): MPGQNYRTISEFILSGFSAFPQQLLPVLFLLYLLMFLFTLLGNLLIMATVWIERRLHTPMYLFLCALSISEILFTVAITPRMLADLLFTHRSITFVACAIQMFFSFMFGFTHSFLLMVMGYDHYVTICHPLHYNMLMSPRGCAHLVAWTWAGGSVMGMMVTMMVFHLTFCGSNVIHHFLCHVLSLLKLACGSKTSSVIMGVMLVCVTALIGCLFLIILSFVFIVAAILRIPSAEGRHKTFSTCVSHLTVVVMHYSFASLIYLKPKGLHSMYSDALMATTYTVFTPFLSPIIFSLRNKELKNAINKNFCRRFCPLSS
Summary of the method: as §1

[11] = molecular target: T11, OR10H4 (Homo sapiens) (UniProt Q8NGA5)
T11 sequence (whole entry): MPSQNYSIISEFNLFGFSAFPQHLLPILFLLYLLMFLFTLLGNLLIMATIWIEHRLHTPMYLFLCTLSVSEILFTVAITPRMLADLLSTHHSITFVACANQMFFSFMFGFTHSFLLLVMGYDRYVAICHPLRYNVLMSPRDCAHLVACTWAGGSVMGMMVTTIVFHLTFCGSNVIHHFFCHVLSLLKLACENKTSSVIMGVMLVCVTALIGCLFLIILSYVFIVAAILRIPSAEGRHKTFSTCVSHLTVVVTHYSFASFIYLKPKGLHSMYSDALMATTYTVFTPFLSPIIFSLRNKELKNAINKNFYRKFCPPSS
Summary of the method: as §1

[12] = molecular target: T12, OR10H5 (Homo sapiens) (UniProt Q8NGA6)
T12 sequence (whole entry): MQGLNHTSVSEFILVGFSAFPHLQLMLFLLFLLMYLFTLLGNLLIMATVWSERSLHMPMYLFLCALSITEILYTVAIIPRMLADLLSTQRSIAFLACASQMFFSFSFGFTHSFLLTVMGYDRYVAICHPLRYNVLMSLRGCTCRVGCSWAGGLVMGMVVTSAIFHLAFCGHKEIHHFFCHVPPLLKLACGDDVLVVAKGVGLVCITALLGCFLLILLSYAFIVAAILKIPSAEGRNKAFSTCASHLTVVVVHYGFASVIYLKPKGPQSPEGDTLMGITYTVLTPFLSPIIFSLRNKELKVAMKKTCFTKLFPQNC
Summary of the method: as §1

[13] = molecular target: T13, OR10J1 (Homo sapiens) (UniProt P30954)
T13 sequence (whole entry): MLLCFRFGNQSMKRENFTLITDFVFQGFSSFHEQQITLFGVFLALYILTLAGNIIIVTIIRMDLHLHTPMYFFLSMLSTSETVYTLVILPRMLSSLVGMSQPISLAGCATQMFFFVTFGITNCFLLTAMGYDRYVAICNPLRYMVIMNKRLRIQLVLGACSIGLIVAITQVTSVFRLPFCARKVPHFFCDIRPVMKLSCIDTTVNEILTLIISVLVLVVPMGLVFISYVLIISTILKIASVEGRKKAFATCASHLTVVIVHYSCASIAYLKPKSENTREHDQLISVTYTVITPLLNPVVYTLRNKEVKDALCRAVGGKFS
Summary of the method: as §1

[14] = molecular target: T14, OR10J3 (Homo sapiens) (UniProt Q5JRS4)
T14 sequence (whole entry): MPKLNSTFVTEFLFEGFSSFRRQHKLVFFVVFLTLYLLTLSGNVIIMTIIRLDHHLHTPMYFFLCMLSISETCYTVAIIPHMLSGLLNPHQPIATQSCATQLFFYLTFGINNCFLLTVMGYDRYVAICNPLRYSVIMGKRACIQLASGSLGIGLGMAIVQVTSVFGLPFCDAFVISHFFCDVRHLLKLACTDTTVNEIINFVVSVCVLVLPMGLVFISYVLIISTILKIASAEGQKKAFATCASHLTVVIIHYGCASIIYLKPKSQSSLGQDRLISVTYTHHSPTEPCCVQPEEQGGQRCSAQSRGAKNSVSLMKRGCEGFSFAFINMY
Summary of the method: as §1

[15] = molecular target: T15, OR10J5 (Homo sapiens) (UniProt Q8NHC4)
T15 sequence (whole entry): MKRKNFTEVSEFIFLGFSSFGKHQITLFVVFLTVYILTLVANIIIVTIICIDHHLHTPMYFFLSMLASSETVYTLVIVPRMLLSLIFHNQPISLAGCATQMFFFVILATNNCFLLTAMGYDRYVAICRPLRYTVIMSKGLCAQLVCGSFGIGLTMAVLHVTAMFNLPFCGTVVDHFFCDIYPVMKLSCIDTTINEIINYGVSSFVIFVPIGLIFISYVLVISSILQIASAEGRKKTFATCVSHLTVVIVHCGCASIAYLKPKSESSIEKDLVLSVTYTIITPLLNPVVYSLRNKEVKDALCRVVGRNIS
Summary of the method: as §1

[16] = molecular target: T16, OR10K1 (Homo sapiens) (UniProt Q8NGX5)
T16 sequence (whole entry): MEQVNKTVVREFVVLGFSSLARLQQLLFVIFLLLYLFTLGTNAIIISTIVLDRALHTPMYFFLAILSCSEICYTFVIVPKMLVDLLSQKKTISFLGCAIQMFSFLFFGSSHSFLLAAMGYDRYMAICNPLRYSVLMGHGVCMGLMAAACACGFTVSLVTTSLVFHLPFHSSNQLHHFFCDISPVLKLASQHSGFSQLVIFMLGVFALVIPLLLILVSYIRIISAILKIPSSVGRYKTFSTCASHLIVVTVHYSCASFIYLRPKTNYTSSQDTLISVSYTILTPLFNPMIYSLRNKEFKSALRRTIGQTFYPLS
Summary of the method: as §1

[17] = molecular target: T17, OR10P1 (Homo sapiens) (UniProt Q8NGE3)
T17 sequence (whole entry): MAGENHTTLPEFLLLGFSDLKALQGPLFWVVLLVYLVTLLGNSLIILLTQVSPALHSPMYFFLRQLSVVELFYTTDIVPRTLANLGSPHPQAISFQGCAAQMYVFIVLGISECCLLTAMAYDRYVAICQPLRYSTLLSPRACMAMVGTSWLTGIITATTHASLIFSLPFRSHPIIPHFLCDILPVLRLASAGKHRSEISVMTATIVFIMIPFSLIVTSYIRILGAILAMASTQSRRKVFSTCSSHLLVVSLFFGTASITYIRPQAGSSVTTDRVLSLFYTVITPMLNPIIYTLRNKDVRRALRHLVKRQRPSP
Summary of the method: as §1

[18] = molecular target: T18, OR10Q1 (Homo sapiens) (UniProt Q8NGQ4)
T18 sequence (whole entry): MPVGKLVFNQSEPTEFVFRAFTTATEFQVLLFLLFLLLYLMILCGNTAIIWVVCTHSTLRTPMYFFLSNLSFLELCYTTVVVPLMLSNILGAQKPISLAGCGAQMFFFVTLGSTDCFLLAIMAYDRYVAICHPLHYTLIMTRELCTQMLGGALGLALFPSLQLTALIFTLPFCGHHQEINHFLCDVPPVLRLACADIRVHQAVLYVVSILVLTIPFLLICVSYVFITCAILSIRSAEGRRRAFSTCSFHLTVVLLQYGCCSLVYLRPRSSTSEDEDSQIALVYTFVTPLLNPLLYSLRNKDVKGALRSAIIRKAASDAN
Summary of the method: as §1

Measured: odorant receptor agonist call

CC1=C(O)C(=O)C(C)O1 (stereo not drawn)
inactive: all assays above

CCC(=O)C(=O)CC
inactive: [15]

CCC1OC(=O)C(O)=C1C (stereo not drawn)
inactive: all assays above

CCCCCCCCCCO
inactive: [15]

From the M2OR odorant receptor database
